The text below walks through data of article PMC3348450 (Investigational New Drugs, 2011).

A short description of series [1]: Treatment-related adverse events. In kind it is in vivo, human. In outline:
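Adverse events were graded by CTCAE version 3.0 throughout both studies in 18 Japanese patients on the oral test compound, taken in the fed state. Study 1 gave 5 mg BID continuously, six patients first receiving a single 5-mg dose. Study 2 gave single 5-, 7- and 10-mg doses, then 5 mg BID. Titration was to 7 then 10 mg BID; reduction was to 3 or 2 mg BID.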

The nature of series [2]: Treatment-related laboratory abnormalities, phase I Study 1 and Study 2. The format is in vivo, human. Particulars: treatment-related laboratory abnormality; pooled; N = 18. The method in brief: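 Laboratory abnormalities were pooled across 18 Japanese patients with solid tumours from two studies. Patients took the oral test compound in the fed state: 5 mg BID continuous dosing, preceded by single doses in some patients (5 mg; or 5, 7 and 10 mg in Study 2). Dose could be raised to 7 then 10 mg BID, or cut to 3 or 2 mg BID for toxicity.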

Series [3] can be described thus: Plasma pharmacokinetics of axitinib. In kind it is in vivo, human.
The test system of series [4] is thyroid gland. In words: Thyroid function tests. The following applies: two studies, 18 patients. The format is in vivo, human. The method in brief:
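Study 1 measured TSH weekly in cycle 1, then every 2 weeks. Study 2 determined anti-TPO and antithyroglobulin antibody titres at screening, and measured TSH, free T3, free T4 and thyroglobulin weekly in cycle 1, then every 2 weeks. Study 2 also measured total cholesterol and CPK, monitored thyroid tests at every visit, and gave thyroid hormone replacement according to TSH to keep patients euthyroid.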

The test system of series [5] is advanced malignant solid tumors. Briefly: Preliminary antitumor activity. The format is in vivo, human. The following applies: 11 of 17 evaluable patients who had a target lesion.
For series [6] the following is noted: cited from earlier work.
The conditions of series [7]: cited from earlier work. The source holds these as a separate data set.
For series [8] the following is noted: cited from earlier work. The source holds these as a separate data set.
Where [9] appears, read: Study 2 (N = 6), four patients received thyroid hormone replacement therapy.
[10] abbreviates: treatment-related, pooled, N = 18.

The structures appear in SMILES notation.

With `CNC(=O)c1ccccc1Sc1ccc2c(/C=C/c3ccccn3)n[nH]c2c1` [axitinib, Axitinib], in series [1] (18 patients), the “Grade 3/4 fatigue, patients” value is 28% and the “Grade 3/4 hypertension, patients” value was found to be 33%. Further, the “Grade 3/4 fatigue, patients” value in series [1] (Study 1) amounted to 42%. Besides, in series [1] (Study 1 (N = 12)), the “Treatment-related fatigue, all grades” value is 10 (83) n (%) and the “Treatment-related fatigue, grade 3/4” value was 5 (42) n (%). Also, in series [1] (setting [9]), the “Treatment-related fatigue, all grades” value is reported as 5 (83) n (%) and the “Treatment-related fatigue, grade 3/4” value is listed as 0 n (%). In series [1] (treatment-related, 18 patients), the “Anorexia, patients” value was found to be 72%; the “Diarrhea, patients” value is 67%; the “Hand–foot syndrome, patients” value was 67%; the “Hypertension, patients” value was found to be 61%. Moreover, the “Fatigue, all grades” value in series [1] (treatment-related, pooled Study 1 and Study 2, N = 18) is on record as 15 (83) n (%). In addition, in series [1] (setting [10]), the “Anorexia, all grades” value is recorded as 13 (72) n (%); the “Constipation, all grades” value is listed as 7 (39) n (%); the “Diarrhea, all grades” value is reported as 12 (67) n (%); the “Epistaxis, all grades” value is on record as 5 (28) n (%). Further, in series [1] (setting [10]), the “Hand–foot syndrome, all grades” value was 12 (67) n (%); the “Hand–foot syndrome, grade 3/4” value is 1 (6) n (%); the “Headache, all grades” value is recorded as 4 (22) n (%); the “Hoarseness, all grades” value is given as 9 (50) n (%). Also, in series [1] (setting [10]), the “Hypertension, all grades” value is on record as 11 (61) n (%); the “Nausea, all grades” value is 4 (22) n (%); the “Rash, all grades” value is given as 6 (33) n (%); the “Stomatitis, all grades” value is reported as 10 (56) n (%). Further, the “Fatigue (all grades), patients” value in series [1] (treatment-related, two studies, 18 patients) came to 83%. The Anemia entry in series [1] (two phase I studies) is given as “not reported as an adverse event”. Besides, in series [2], the “ALP increased, all grades” value is recorded as 4 (22) n (%); the “AST increased, all grades” value was 4 (22) n (%); the “Blood glucose increased, all grades” value is 5 (28) n (%); the “Blood glucose increased, grade 3/4” value is reported as 0 n (%). Also, in series [2], the “Hematuria, all grades” value is given as 7 (39) n (%); the “Lipase increased, all grades” value was 6 (33) n (%); the “Lipase increased, grade 3/4” value is 0 n (%); the “Lymphocyte count decreased, all grades” value is listed as 1 (6) n (%). For the same compound, in series [2], the “Lymphocyte count decreased, grade 3/4” value is given as 0 n (%); the “Neutrophil count decreased, all grades” value is listed as 3 (17) n (%); the “Neutrophil count decreased, grade 3/4” value is listed as 1 (6) n (%); the “Platelet count decreased, all grades” value is recorded as 6 (33) n (%). Also, in series [2], the “Platelet count decreased, grade 3/4” value is 0 n (%); the “Proteinuria, all grades” value was 9 (50) n (%); the “TSH decreased, all grades” value is recorded as 4 (22) n (%); the “TSH increased, all grades” value is 13 (72) n (%). In series [3] (human, plasma, oral, 5 mg), the AUC was found to be 138 ng·h/mL and the Tmax came to 4.04 h. For the same compound, the half-life in series [3] (human, plasma, oral, 10 mg) was in the range of 4.8 to 5.9 h. The “Time after administration at which plasma concentration reached maximum (Cmax)” value in series [3] (single dose 5, 7, 10 mg, Study 2) is on record as ~ 4 h. Further, the “Dose linearity of plasma pharmacokinetics” value in series [3] (single dosing of 5 mg, 7 mg and 10 mg) is “generally linear”. In series [4], the “Patients with elevation of TSH above the upper limit of normal range” value came to 89%. Also, the “Evaluable patients with a reduction in tumor size” value in series [5] turned out to be 65%. Also, the “Plasma exposure, fed state versus shorter fasting durations” value in series [6] (2 h before and 2 h after dosing, and 1 h before and 1 h after dosing) is “no difference in exposure”. In addition, the “Plasma exposure, fed state versus overnight fasting state” value in series [6] (Western healthy volunteers) is “lower plasma exposure”. Further, in series [7], the “Hemoglobin change in treated patients” value is reported as “Elevation of hemoglobin”.
For `CNC(=O)c1cc(Oc2ccc(NC(=O)Nc3ccc(Cl)c(C(F)(F)F)c3)cc2)ccn1` [sorafenib], in series [8], the “Hypothyroidism and thyroid dysfunction, patients” value is given as ~ 20%. For the same compound, in series [7], the “Hemoglobin change in treated patients” value is on record as “Elevation of hemoglobin”.
As for `CCN(CC)CCNC(=O)c1c(C)[nH]c(/C=C2\C(=O)Nc3ccc(F)cc32)c1C` [sunitinib], the “Hypothyroidism and thyroid dysfunction, patients” value in series [8] is given as 36–85%. Further, the “Hemoglobin change in treated patients” value in series [7] is “Elevation of hemoglobin”.
